Laboratory results: ChEMBL document CHEMBL3758157, “Design, synthesis, and evaluation of potent Wnt signaling inhibitors featuring a fused 3-ring system” (Eur J Med Chem, 2016)
Values after ≈ are worked out from the molar mass of the structure shown. Active and inactive are the calls of the source. The calls are words filed in the database; no cut-off is given here.

How the values were obtained:
[1] = Inhibition of Wnt signaling (unknown origin) expressed in mouse L Wnt3A cells co-cultured with HEK293 cells after 48 hrs by Super-top flash reporter gene assay; assay type: cell-based; details: Homo sapiens, HEK293, 48 h
Summary of the method: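 Mouse L Wnt3A cells and HEK293 Super-Top Flash TCF-luciferase stable cells mixed 1:1, 12,000 cells/well, grown 24 h, then compound in DMSO diluted in DMEM added. After 48 h at 37°C, Bright-Glo luminescence read; IC50 from signal inhibition, geometric mean of at least two runs ± SEM; LGK974 standard in each run.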

[2] = Cytotoxicity against mouse NIH/3T3 cells by GRE-Luciferase reporter gene assay; assay type: cell-based; details: nih3t3
Summary of the method: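 NIH3T3 cells carrying GRE-luciferase reporter stimulated with 10 nM SAG as Hh pathway agonist, used as counter-screen for nonspecific cytotoxicity.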

[3] = biological target: T1, Protein-serine O-palmitoleoyltransferase porcupine (Homo sapiens) (UniProt Q9H237); test: Inhibition of porcupine (unknown origin) in HEK293T cells transfected with pLibin-WNT3A plasmid assessed as reduction in Wnt3A secretion into cell culture medium at 0.1 uM after 48 hrs by Western blot technique; assay type: cell-based; details: HEK-293T
T1 sequence (whole entry): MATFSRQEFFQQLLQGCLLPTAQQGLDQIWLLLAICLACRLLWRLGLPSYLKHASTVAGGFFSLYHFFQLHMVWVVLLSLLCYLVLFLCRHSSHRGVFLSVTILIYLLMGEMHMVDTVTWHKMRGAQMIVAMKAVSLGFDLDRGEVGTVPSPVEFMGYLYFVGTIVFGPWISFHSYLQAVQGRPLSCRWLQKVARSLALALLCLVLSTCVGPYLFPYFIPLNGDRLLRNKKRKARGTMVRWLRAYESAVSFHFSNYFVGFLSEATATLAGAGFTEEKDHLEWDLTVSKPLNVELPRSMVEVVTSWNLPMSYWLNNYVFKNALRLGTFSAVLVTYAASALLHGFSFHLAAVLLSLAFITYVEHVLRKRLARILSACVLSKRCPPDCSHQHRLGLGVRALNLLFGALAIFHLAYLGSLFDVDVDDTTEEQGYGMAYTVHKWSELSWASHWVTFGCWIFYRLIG
Summary of the method: (§1)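 HEK293T cells in 6-well plates at 60% confluence, transfected with 1 µg pLibin-WNT3A plasmid or vehicle and treated at the same time with 0.1 µM compound. After 48 h, culture supernatant and cell lysate (40-50 µg protein) separated by SDS-PAGE, blotted to PVDF and probed for Wnt3A.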

[4] = Effect on Wnt3A level in HEK293T cells transfected with pLibin-WNT3A plasmid at 0.1 uM after 48 hrs by Western blot technique; assay type: cell-based; details: human, hek-293t; summary of the method: as §1
[5] = Chemical stability in simulated gastric fluid assessed as compound remaining at 200 uM at 40 degC after 24 hrs by HPLC technique; assay type: physicochemical; details: read-out: Stability
Summary of the method: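 Compound at 200 µM in simulated gastric fluid (3.8 mL conc. HCl diluted to 1000 mL water), held at 40°C for 24 h; percent remaining reported.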

[6] = Stability in rat plasma assessed as compound remaining at 1 uM after 8 hrs by LC-MS/MS analysis; assay type: ADME, cell-free; details: read-out: Stability
Summary of the method: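 Compound at 1 µM incubated in blank rat plasma for 8 h, deproteinized with acetonitrile plus internal standard, centrifuged, supernatant measured by LC-MS/MS; percent remaining.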

[7] = Intrinsic clearance in human liver microsomes at 1 uM preincubated for 10 mins followed by NADPH addition measured for 30 to 60 mins by LC-MS/MS analysis; assay type: ADME; details: read-out: CLH
Summary of the method: (§2)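 Liver microsomes (mouse or human, 0.2 mg/mL) with 1 µM substrate in 100 mM phosphate pH 7.4, preincubated 10 min, then started with 1 mM NADPH. Sampled at 0, 30, 60 min, quenched in cold acetonitrile with internal standard, LC-MS/MS. t1/2 from ln % remaining slope; scaled with 20 mg protein/g liver, liver 87.5 (mouse) or 25.7 (human) g/kg.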

[8] = Intrinsic clearance in mouse liver microsomes at 1 uM preincubated for 10 mins followed by NADPH addition measured for 30 to 60 mins by LC-MS/MS analysis; assay type: ADME; details: read-out: CLH; summary of the method: as §2
[9] = Half life in human liver microsomes at 1 uM preincubated for 10 mins followed by NADPH addition measured for 30 to 60 mins by LC-MS/MS analysis; assay type: ADME; summary of the method: as §2
[10] = Half life in mouse liver microsomes at 1 uM preincubated for 10 mins followed by NADPH addition measured for 30 to 60 mins by LC-MS/MS analysis; assay type: ADME; summary of the method: as §2
[11] = Thermodynamic solubility of the compound in FaSSIF at 4 mg/ml at pH 6.5 after overnight incubation by LC-MS/MS analysis; assay type: physicochemical; details: read-out: Therm_solubility
Summary of the method: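 4 mg/mL suspension in FaSSIF (pH 6.5) shaken 1 h, then equilibrated overnight at room temperature; supernatant after centrifugation quantified by LC-MS/MS.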

[12] = tested on: Rattus norvegicus; test: AUC (0 to 24 hrs) in Sprague-Dawley rat plasma at 2 mg/kg, iv by LC-MS/MS analysis; assay type: ADME, organism-based; set-up: dose 2 mg/kg, time < 24 hr, route intravenous; details: in vivo
Summary of the method: (§3)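 Male Sprague-Dawley rats (200-250 g), fasted 12 h before dosing, food returned ~4 h post-dose. Solution at 1 mg/mL in NMP/Tween80/PEG400/water (10/1/50/39) given by tail vein at 2 mL/kg or oral gavage at 10 mL/kg. Plasma from timed blood samples precipitated with cold acetonitrile plus internal standard, measured by LC-MS/MS; noncompartmental PK parameters.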

[13] = Volume of distribution at steady state in Sprague-Dawley rat at 2 mg/kg, iv by LC-MS/MS analysis; assay type: ADME, organism-based; details: in vivo, read-out: Vdss; summary of the method: as §3
[14] = Cmax in Sprague-Dawley rat plasma at 2 mg/kg, iv by LC-MS/MS analysis; assay type: ADME, organism-based; set-up: dose 2 mg/kg, route intravenous; summary of the method: as §3
[15] = Half life in Sprague-Dawley rat at 2 mg/kg, iv by LC-MS/MS analysis; assay type: ADME, organism-based; details: in vivo; summary of the method: as §3
[16] = AUC (0 to 24 hrs) in Sprague-Dawley rat plasma at 10 mg/kg, po by LC-MS/MS analysis; assay type: ADME, organism-based; set-up: dose 10 mg/kg, time < 24 hr, route oral; summary of the method: as §3
[17] = Cmax in Sprague-Dawley rat plasma at 10 mg/kg, po by LC-MS/MS analysis; assay type: ADME, organism-based; set-up: dose 10 mg/kg, route oral; summary of the method: as §3
[18] = Tmax in Sprague-Dawley rat plasma at 10 mg/kg, po by LC-MS/MS analysis; assay type: ADME, organism-based; summary of the method: as §3
[19] = Half life in Sprague-Dawley rat at 10 mg/kg, po by LC-MS/MS analysis; assay type: ADME, organism-based; details: in vivo; summary of the method: as §3
[20] = Oral bioavailability in Sprague-Dawley rat at 10 mg/kg by LC-MS/MS analysis; assay type: ADME, organism-based; details: in vivo; summary of the method: as §3
[21] = tested on: Wnt3A; test: Potency index, ratio of LGK974 IC50 to compound IC50 for Wnt signaling (unknown origin) expressed in mouse L Wnt3A cells co-cultured with HEK293; assay type: cell-based; details: Homo sapiens

SMILES | IC50 [1] | Activity [2] | other results
O=C(Cc1ccc2c(c1)Cc1ccccc1-2)Nc1ccc(-c2cccnc2)cc1 | 231 nM | Non-toxic | –
O=C(Cc1ccc2c(c1)Cc1ccccc1-2)Nc1ccc(-c2cnccn2)cn1 | 454 nM | Non-toxic | –
O=C(Cc1ccc2c(c1)oc1ccccc12)Nc1ccc(-c2cccnc2)cc1 | 544 nM | Non-toxic | –
O=C(Cc1ccc2c(c1)C(=O)c1ccccc1-2)Nc1ccc(-c2cccnc2)cc1 | > 1000 nM | Non-toxic | –
O=C(Cc1ccc2c(c1)C(=O)c1ccccc1-2)Nc1ccc(-c2cnccn2)cn1 | > 1000 nM | Non-toxic | –
Cc1cc(-c2ncc(CC(=O)Nc3ccc4c5ccccc5n(C)c4c3)cc2C)ccn1 | 49 nM | Non-toxic | –
Cc1cc(-c2ncc(CC(=O)Nc3ccc4c(c3)[nH]c3ccccc34)cc2C)ccn1 | 2.6 nM | Non-toxic | –
Cc1cc(-c2ncc(CC(=O)Nc3ccc4c(c3)Cc3ccccc3-4)cc2C)ccn1 | 2.5 nM | Non-toxic | –
Cc1cc(-c2ncc(CC(=O)Nc3ccc4c(c3)C(=O)c3ccccc3-4)cc2C)ccn1 | 2.8 nM | Non-toxic | –
Cc1cc(-c2ccc(CC(=O)Nc3ccc4c(c3)[nH]c3ccccc34)cc2)ccn1 | 2.3 nM | Non-toxic | inhibition [3]: Active; Activity [4]: Non-toxic; remaining at 24 h, 200 µM [5]: 100%; remaining at 8 h, 1 µM [6]: 100%; CLint scaled at 1 µM [7]: 41 mL/min/kg; CLint scaled at 1 µM [8]: 67 mL/min/kg; half-life at 1 µM [9]: 43 min; half-life at 1 µM [10]: 91 min; solubility thermodynamic [11]: 2 µg/mL (≈ 5.11 µM); AUC [12]: 7442 ng·h/mL; Vd [13]: 2.7 L/kg; Cmax [14]: 1950 ng/mL; half-life [15]: 150 min; AUC(0-t) at 24 h [16]: 11300 ng·h/mL; Cmax [17]: 2880 ng/mL; Tmax [18]: 1 h; half-life [19]: 186 min; bioavailability [20]: 30%
Cc1cc(-c2ncc(CC(=O)Nc3ccc4c(c3)C(F)(F)c3ccccc3-4)cc2C)ccn1 | 2.7 nM | Non-toxic | –
Cc1cc(-c2ccc(CC(=O)Nc3ccc4c(c3)C(F)(F)c3ccccc3-4)cc2)ccn1 | 3.5 nM | Non-toxic | –
Cc1cc(-c2ncc(CC(=O)Nc3ccc(-c4cnccn4)cn3)cc2C)ccn1 [WNT-974] | 0.9 nM | – | inhibition [3]: Active; Activity [4]: Non-toxic
Cc1cc(-c2ccc(CC(=O)Nc3ccc4c(c3)Cc3ccccc3-4)cc2)ccn1 | 1.4 nM | Non-toxic | –
Cc1cc(-c2ncc(CC(=O)Nc3ccc4c(c3)oc3ccccc34)cc2C)ccn1 | 13 nM | Non-toxic | –
O=C(Cc1ccc2c(c1)oc1ccccc12)Nc1ccc(-c2cnccn2)cn1 | 136 nM | Non-toxic | –
Cc1cc(-c2ccc(CC(=O)Nc3ccc4c(c3)C(=O)c3ccccc3-4)cc2)ccn1 | 0.45 nM | Non-toxic | Ratio IC50 [21]: 2; inhibition [3]: Active; Activity [4]: Non-toxic; remaining at 24 h, 200 µM [5]: 99%; remaining at 8 h, 1 µM [6]: 100%; CLint scaled at 1 µM [7]: 149 mL/min/kg; CLint scaled at 1 µM [8]: 508 mL/min/kg; half-life at 1 µM [9]: 12 min; half-life at 1 µM [10]: 12 min; solubility thermodynamic [11]: < 1 µg/mL
Cc1cc(-c2ccc(CC(=O)Nc3ccc4c5ccccc5n(C)c4c3)cc2)ccn1 | 191 nM | Non-toxic | –
Cc1cc(-c2ccc(CC(=O)Nc3ccc4c(c3)oc3ccccc34)cc2)ccn1 | 9 nM | Non-toxic | –
